Efflux pump mplx: blocks antifungal efflux pumps in multiplex yeast assay; AID 485275; S. cerevisiae Candida pump triplex, Nile Red efflux; 0.44% of 330,000 active; inhibition, % at 10 µM;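 active = plate passing quality check with inhibition over a set limit, or well fluorescence over plate mean plus 4 SD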;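 note: Nile Red retained in pooled yeast measured as flow cytometry median fluorescence; 0% = buffer negative control and 100% = Enniatin B positive control; higher means more Nile Red kept so more efflux inhibition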
AI-2 QS modul: modulates the Vibrio harveyi AI-2 quorum sensing system; Vibrio harveyi JMH597 AI-2 luminescence/OD600 ratio, 9 h; stronger effect = lower value; strain lacks LuxN and CqsS sensors; 0 = neutral-control median; activity change, % at 7.5 µM; 0.4% of 300,000 active; in the data active = activity change below about -75%, passing the limit was not always enough; inconclusive = no clear call, values can overlap the other calls;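 note: luminescence divided by OD600 gain over 9 h not by final OD600 alone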
PolyA inhibitor: blocks polyadenylation in yeast reporter cells; S. cerevisiae SKY197-pL101 polyadenylation reporter, beta-gal luminescence; efflux-impaired pdr1/pdr3 knockout yeast; score 100 = 6 SD above DMSO; activity score, % at 12 µM; 0.02% of 300,000 active;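 active = lowest replicate activity score at least 50, where 100 means six control SD above control mean; inconclusive = lowest score under 50 but half or more replicates reach 50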;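 note: yeast exposed to compound for 9 h at 30 °C; higher score means more reporter readthrough which indicates perturbed polyadenylation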
HDAC3 inhib: inhibitors of human histone deacetylase 3. inhibition, % at 8.3 µM. O15379. AID 2718. recombinant HDAC3, fluorogenic peptide/trypsin coupled, fluorescence. 0.15% of 320,000 active; in the data active = inhibition above about 26%, passing the limit was not always enough; inconclusive = no clear call, values can overlap the other calls
Target sequence (O15379 whole entry, looked up): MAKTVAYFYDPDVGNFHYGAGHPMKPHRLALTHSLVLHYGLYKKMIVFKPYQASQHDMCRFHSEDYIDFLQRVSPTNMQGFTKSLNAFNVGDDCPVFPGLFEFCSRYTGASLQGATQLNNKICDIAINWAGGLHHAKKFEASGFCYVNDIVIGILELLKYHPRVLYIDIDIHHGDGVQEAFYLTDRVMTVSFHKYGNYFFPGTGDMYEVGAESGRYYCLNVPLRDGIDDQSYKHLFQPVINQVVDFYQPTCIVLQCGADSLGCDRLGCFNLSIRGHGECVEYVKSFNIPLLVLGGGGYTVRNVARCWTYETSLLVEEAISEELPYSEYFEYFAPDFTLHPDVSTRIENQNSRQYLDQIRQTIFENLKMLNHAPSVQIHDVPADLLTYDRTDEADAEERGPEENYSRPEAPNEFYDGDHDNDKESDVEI
T cruzi repl: blocks replication of Trypanosoma cruzi. T. cruzi beta-gal in NIH3T3, luminescence, 90 h. inhibition, % (test concentration not listed). 1.4% of 300,000 active;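 active = mean inhibition across valid replicates above about 55%, limit read from the data; inconclusive = mean below that limit but half or more replicates reach it; inactive = mean below it, under half of replicates reach it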;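 note: signal also drops with host cell toxicity which is not excluded here; 0% = plate median of DMSO wells and 100% = zero luminescence signal; higher percent means less beta-gal luminescence so fewer parasites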
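Incubation – ≥90 h infection period, 3 h prior cell attachment · System – NIH/3T3 fibroblasts plus reporter T. cruzi · Doses – compound pinned at 50 nL/well, DMSO · Read-out basis – percent inhibition of parasite-derived β-gal signal · Signal – luminescent β-galactosidase signal after 60 min lysis · Also added – 5000 T. cruzi trypomastigotes/well · Medium – Low-serum DMEM with 2% FBS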
* marks the source's active call; other numbers are inactive results; ? = inconclusive; nt = no result shown. Rows were chosen to be rich in hits. Some 2.2% of all compounds tested hit in one or more screens of this group.

SMILES	Efflux pump mplx	AI-2 QS modul	PolyA inhibitor	HDAC3 inhib	T cruzi repl
O=C(CNC(=O)c1ccco1)OCc1ccc(Br)cc1	0	-76*	-5	-9	-11
CCCCNc1c(N)n(CCCC)c(=O)[nH]c1=O	0	10	1	-5	9
Cc1cc(C)c2nc(-c3ccncc3)cc(C(=O)N3CCN(Cc4ccccc4Cl)CC3)c2c1	0	19	6	6	61*
Cn1nc(C(=O)NCc2cccs2)c2ccccc2c1=O	0	19	-7	-6	2
COc1ccc(C(=O)NNC(=S)NC(=O)c2cccc([N+](=O)[O-])c2)cc1	0	-85*	-2	6	-2
COc1ccnc(CS(=O)c2nc3cc(OC(F)F)ccc3[nH]2)c1OC (stereo not drawn)	0	-23	6	10	-13
O=C(CCS(=O)(=O)c1ccc(Br)cc1)Nc1ccc(Br)cc1F	0	4	1	-1	-29
CCCCCCCCC(=O)N/N=C(\C)c1cccnc1	0	-1	21	7	-8
Cn1c(=O)c([N+](=O)[O-])c(Cl)c2ccccc21	nt	-1	-6	nt	88*
CCOC(=O)/C=C/C(=O)Nc1nccs1	0	-91*	-5	-1	-16
CCCOc1ccc(CC(=O)N/N=C\c2ccc(F)cc2)cc1	0	-1	7	3	-20
Cn1c(-c2ccccc2)cc2ccccc21	0	9	-13	-6	-12
O=C(O)c1ccc(SCc2cnc(Cl)s2)cc1	0	52	61*	-2	-10
Cc1ccc(S(=O)(=O)c2ccc(Cl)cc2)cc1S(N)(=O)=O	0	40	-5	-3	6
COc1cccc2sc(=NC(=O)CCS(=O)(=O)c3ccc(C)cc3)n(C)c12	0	34	-15	11	22
CCOC(=O)C1CCN(C(=O)c2cc3cc(C)ccc3[nH]2)CC1	0	15	-2	5	-1
Nc1cc(S(=O)(=O)Nc2ccc(Br)cc2)ccc1Cl	0	-76*	-1	-2	1
CNc1nc(C)c([N+](=O)[O-])c(Nc2ccc(OC)cc2)n1	0	13	-1	-2	-1
Cc1ccccc1OCCSCc1nc2ccccc2[nH]1	-4	10	0	0	40
COc1ccc(NCc2ccc(OC)c(Cn3ccnc3)c2)c(OC)c1	0	-7	-6	-3	56*
O=C(Nc1cccnc1Cl)c1cc([N+](=O)[O-])ccc1Cl	0	13	-1	2	66*
O=C(Nc1nc2ccsc2c(=O)s1)c1ccc(Cl)cc1	0	24	-3	2	13
O=c1oc(-c2ccccc2Br)nc2ccccc12	0	-8	-18	44*	-7
CC(=O)NCCn1c(SCc2cc(F)ccc2F)nc2ccccc2c1=O	0	13	-3	-10	68*
Cc1cc(C)nc(NC(=NCCc2c[nH]c3ccccc23)NC(=O)Nc2ccc(Cl)c(Cl)c2)n1	0	1	-3	0	62*
SMILES	Efflux pump mplx	AI-2 QS modul	PolyA inhibitor	HDAC3 inhib	T cruzi repl
Cc1[nH]n(-c2ccc([N+](=O)[O-])cc2)c(=O)c1C=NCCN1CCN(C(=O)c2ccc(Br)cc2)CC1	0	14	7	0	66*
Cc1ccc(NC2CCCN(C(=O)CCc3ccncc3)C2)cc1C (stereo not drawn)	0	22	-4	5	63*
CCOC(=O)c1c(NC(=O)Cn2cnc([N+](=O)[O-])n2)sc(C)c1C	0	-1	-13	-5	72*
Cc1ccc2nc(N(CCCN(C)C)C(=O)c3ccc(S(=O)(=O)N4CCc5ccccc5C4)cc3)sc2c1	0	2	13	-1	28
Cc1nn(CC(=O)Nc2ccc(Cl)cc2Cl)c(=O)c2ccccc12	0	-22	1	0	10
O=C(N/N=C\C=C\c1ccc([N+](=O)[O-])o1)c1cccs1	0	?	-17	10	78*
O=C(Nc1ccc(C(=O)N2CCCCC2)cc1)c1ccccc1Br	0	15	-6	5	0
COc1cc2c(cc1OC)CN(C(=S)Nc1c(C)cccc1C)CC2	0	11	6	-2	8
Cc1ccc(CC(=O)Nc2ccc(S(=O)(=O)Nc3ncccn3)cc2)cc1	0	-92*	12	-7	1
COC(=O)[C@@H](Cc1c[nH]c2ccccc12)NC(=O)CCC(=O)c1ccc(F)cc1	0	22	-3	1	-3
Cc1ccc(NC(=O)CN(c2ccc(Cl)cc2)S(=O)(=O)c2cc([N+](=O)[O-])ccc2Cl)c(C)c1	0	-1	-11	5	59*
COC(=O)/C=C/C(=O)Nc1cccnc1	0	-71	-3	0	-4
CCn1c(-c2ccc(N(C)C)cc2)nc2ccccc21	0	42	-29	-101	58*
COc1ccc(/C=C2/CCc3ccccc3C2=O)cc1CN1CCOCC1	1	5	-6	nt	57*
COc1cccc(CN2CCN(Cc3nc4c(s3)CCCC4)CC2CCO)c1 (stereo not drawn)	0	8	-10	-3	35
O=[N+]([O-])c1ccc(Cl)cc1NCC1CCCO1 (stereo not drawn)	0	22	-11	5	6
O=C(O)C1C2CCC(C2)C1C(=O)Nc1cccc([N+](=O)[O-])c1 (stereo not drawn)	0	23	18	-1	-6
O=C(Nc1ccc(Cl)cc1)C1CCN(C(=O)c2ccco2)CC1	0	19	-10	-4	-6
N#Cc1ccc(CSC2=NCCN2)cc1	0	11	-17	0	21
Cc1ccccc1C(=O)N/N=C/c1cccc2ccccc12	0	22	-12	0	7
Cc1cc(C)c(C)c(C(=O)CSc2nnc(-c3ccc4[nH]c(C)c(C)c4c3)o2)c1C	0	24	9	-4	55*
COc1ccc(-n2nc([N+](=O)[O-])c(=NCCc3cccc(C)c3)n2O)cc1	0	44	-15	10	63*
Oc1c(N=NC(=S)Nc2ccccc2F)c2ccccc2n1Cc1ccc(F)cc1	0	0	-3	7	67*
CC(C)(C)c1ccccc1OCCOCCN1CCCCCC1	0	22	-30	5	56*
Cc1cc2oc(=O)c(CC(=O)NCCCO)c(C)c2c2occ(C(C)(C)C)c12	0	18	7	-12	1
OC1CCN(c2cc(-c3ccccc3)nc3cc(-c4ccc(F)cc4)nn23)CC1	0	17	-28	-38	38

Compound activity (PubChem BioAssay)
